Experimental data taken from ChEMBL document CHEMBL3632540, “Ynamide Click chemistry in development of triazole VEGFR2 TK modulators” (Eur J Med Chem, 2015).

Assays:
[1] = biological target: Vascular endothelial growth factor receptor 2 (Homo sapiens, UniProt P35968); test: Inhibition of GST-tagged human recombinant VEGFR2 kinase expressed in Sf9 insect cells by radiometric protein kinase assay
Summary of the method: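 Human VEGFR2 kinase made as GST fusion in Sf9 cells, purified on GSH-agarose, purity checked by SDS-PAGE/silver stain, identity confirmed by mass spectrometry.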

[2] = Cytotoxicity against human HuH7 cells incubated for 72 hrs by SRB assay; format: functional, cell-based, Huh-7
Summary of the method: (§1)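 HCC lines kept in DMEM with 10% FBS, L-glutamine, nonessential amino acids and penicillin/streptomycin at 37 °C, 5% CO2, STR-authenticated. Seeded at 2000 cells/well (Huh7) or 1000 cells/well (Mahlavu); serial dilutions added 24 h later, DMSO control. After 72 h, TCA-fixed, SRB-stained, dye solubilized in 10 mM Tris base, A515 read. Triplicates, normalized to DMSO.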

[3] = Cytotoxicity against human Mahlavu cells incubated for 72 hrs by SRB assay; format: functional, cell-based; summary of the method: as §1
[4] = Homo sapiens, Huh-7, 72 h, read-out: IC50

Vascular endothelial growth factor receptor 2, sequence (P35968 whole entry, the tested form may be a part): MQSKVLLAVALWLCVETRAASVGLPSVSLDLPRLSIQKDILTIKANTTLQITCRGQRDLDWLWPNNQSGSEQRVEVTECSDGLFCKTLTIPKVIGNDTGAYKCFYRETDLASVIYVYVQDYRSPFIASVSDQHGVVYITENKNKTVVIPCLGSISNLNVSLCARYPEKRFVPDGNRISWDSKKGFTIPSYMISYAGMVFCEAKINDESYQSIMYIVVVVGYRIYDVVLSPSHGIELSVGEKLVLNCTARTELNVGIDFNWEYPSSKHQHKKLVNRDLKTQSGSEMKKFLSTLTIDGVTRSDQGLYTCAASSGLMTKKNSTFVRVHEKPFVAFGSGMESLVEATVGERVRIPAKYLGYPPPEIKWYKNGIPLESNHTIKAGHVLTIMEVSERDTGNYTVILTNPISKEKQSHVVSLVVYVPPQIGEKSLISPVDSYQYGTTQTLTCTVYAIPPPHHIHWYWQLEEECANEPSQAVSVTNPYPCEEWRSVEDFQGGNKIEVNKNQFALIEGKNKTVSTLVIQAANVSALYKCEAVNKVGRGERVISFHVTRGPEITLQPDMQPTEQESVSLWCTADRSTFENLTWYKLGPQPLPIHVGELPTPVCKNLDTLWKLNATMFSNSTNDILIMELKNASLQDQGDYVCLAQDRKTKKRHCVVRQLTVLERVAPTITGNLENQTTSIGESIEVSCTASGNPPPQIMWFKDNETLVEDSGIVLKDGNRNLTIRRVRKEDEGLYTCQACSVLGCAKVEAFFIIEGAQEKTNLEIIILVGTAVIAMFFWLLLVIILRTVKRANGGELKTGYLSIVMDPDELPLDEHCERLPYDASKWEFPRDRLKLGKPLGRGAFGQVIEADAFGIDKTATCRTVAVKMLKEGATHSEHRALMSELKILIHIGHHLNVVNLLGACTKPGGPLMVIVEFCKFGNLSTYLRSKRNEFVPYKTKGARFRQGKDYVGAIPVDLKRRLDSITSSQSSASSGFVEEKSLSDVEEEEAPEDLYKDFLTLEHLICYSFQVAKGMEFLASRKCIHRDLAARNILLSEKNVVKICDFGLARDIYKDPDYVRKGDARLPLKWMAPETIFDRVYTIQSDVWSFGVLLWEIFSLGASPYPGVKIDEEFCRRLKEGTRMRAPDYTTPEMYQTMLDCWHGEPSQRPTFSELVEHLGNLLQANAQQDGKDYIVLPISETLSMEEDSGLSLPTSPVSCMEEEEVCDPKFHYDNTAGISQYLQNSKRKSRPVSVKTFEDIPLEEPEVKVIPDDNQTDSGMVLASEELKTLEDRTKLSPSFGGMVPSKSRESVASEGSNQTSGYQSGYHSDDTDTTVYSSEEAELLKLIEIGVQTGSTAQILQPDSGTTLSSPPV

Row | SMILES | IC50 ([1]; read-out: IC50) [µM] | IC50 ([1]; sf9) | IC50 [2, 4] [µM] | IC50 [3] [µM] | IC50 ([2]; huh-7)
1 | CCS(=O)(=O)c1ccc(OC)c(Nc2cn(-c3ccc(O)c(-c4ccccn4)c3)nn2)c1 | 6.96 |  | 17.7 | 13.8 | 
2 | CCS(=O)(=O)c1ccc(OC)c(Nc2cn(-c3cc(-c4ccccc4)nc(-c4ccccc4)n3)nn2)c1 |  | Not Active |  |  | 
3 | CCS(=O)(=O)c1ccc(OC)c(Nc2cn(-c3ccc(O)c(-c4cccnc4)c3)nn2)c1 |  | Not Active |  |  | 

Second part, led by results:

Row | IC50 ([1]; read-out: IC50) [µM] | IC50 ([1]; sf9) | SMILES | IC50 [2, 4] [µM] | IC50 [3] [µM] | IC50 ([2]; huh-7)
4 | 40.1 |  | CCS(=O)(=O)c1ccc(OC)c(Nc2cn(-c3ccc(O)c(-c4cc[nH]c4)c3)nn2)c1 | 18.6 | 11.9 | 
5 | > 100 |  | CCS(=O)(=O)c1ccc(OC)c(Nc2cn(-c3ccc(NC(N)=O)c(-c4cccc5ccccc45)c3)nn2)c1 |  | 27.9 | Not Active
6 | > 100 |  | CCS(=O)(=O)c1ccc(OC)c(Nc2cn(-c3cccc(-c4cccnc4)c3)nn2)c1 | 12.8 | 11.8 | 
7 | 42 |  | CCS(=O)(=O)c1ccc(OC)c(Nc2cn(-c3cccc(-c4ccccn4)c3)nn2)c1 |  |  | 
